Measured values published in ChEMBL document CHEMBL1212899, “Strategies for recognition of stem-loop RNA structures by synthetic ligands: application to the HIV-1 frameshift stimulatory sequence” (J Med Chem, 2010).

Legend:
[1] = target: Nucleic Acid; assay: Binding affinity to HIV1 frameshift-stimulating RNA by fluorescence titration in presence of yeast tRNA; assay type: nucleic-acid assay, Human immunodeficiency virus 1
Method in brief: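 Cy3-labelled HIV-1 FSS RNA was premixed with yeast total tRNA competitor (8 or 16 μM) in 1X PBS pH 7.2 with MgCl2, then titrated with compound. Fluorescence was read at 564.1 nm after at least 10 min equilibration per addition. Dilution-corrected ΔFU was fit to a 1-site ligand-depletion model for KD.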

[2] = Dissociation constant Kd of the compound; assay type: physicochemical
[3] = target: Nucleic Acid; assay: Binding affinity to HIV1 frameshift-stimulating RNA by fluorescence titration; assay type: nucleic-acid assay, Human immunodeficiency virus 1
Method in brief: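 5′-Cy3-labelled HIV-1 FSS RNA (400 or 500 nM) in 1X PBS pH 7.2 was heated to 65 °C for 4 min, then MgCl2 was added. Compound was titrated in over 100 nM–10 μM, with at least 10 min equilibration per step. Cy3 emission at 564.1 nm was dilution-corrected, and ΔFU was fit to a 1:1 model with ligand depletion to give KD. At least 2 titrations were run.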

[4] = Cytotoxicity against human fibroblast up to 10 uM; assay type: cell-based; details: in the assay text read “up to 1 mM” for “up to 10 uM”
Method in brief: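 Human fibroblasts were grown in DMEM with 5% FBS at 37 °C and 5% CO2, seeded at 3.2 × 10^4 cells/well, and grown 48 h to about 80% confluence. Cells were exposed to compound in DMEM for 24 h, with mitomycin C as control. MTT was added for 4 h, formazan was dissolved in isopropanol, and absorbance was read at 600 nm.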

SMILES | Kd ([1]; read-out: Kd) | Kd [2] | Kd ([3]; read-out: Kd) | also measured
CCc1nc2ccccc2cc1C(=O)N[C@@H](C/C=C\C[C@H](NC(=O)c1cc2ccccc2nc1CC)C(=O)N1CCC[C@H]1C(=O)N[C@@H](Cc1ccccc1)C(=O)NCCCN)C(=O)N1CCC[C@H]1C(=O)N[C@@H](Cc1ccccc1)C(=O)NCCCN | 260 nM | 4660 nM | 180 nM | Activity [4]: Non-toxic
CCc1nc2cc3c(cc2cc1C(=O)N[C@@H](CSSC[C@H](NC(=O)c1cc2cc4c(cc2nc1CC)OCO4)C(=O)N1CCC[C@H]1C(=O)N[C@@H](Cc1ccccc1)C(=O)NCCCN)C(=O)N1CCC[C@H]1C(=O)N[C@@H](Cc1ccccc1)C(=O)NCCCN)OCO3 |  |  | 1420 nM | 
CCc1nc2ccccc2cc1C(=O)O |  |  | 290 nM | Kd [1]: Not Active
CCc1nc2ccccc2cc1C(=O)N[C@@H](C/C=C/C[C@H](NC(=O)c1cc2ccccc2nc1CC)C(=O)N1CCC[C@H]1C(=O)N[C@@H](Cc1ccccc1)C(=O)NCCCN)C(=O)N1CCC[C@H]1C(=O)N[C@@H](Cc1ccccc1)C(=O)NCCCN | 390 nM | 11200 nM | 330 nM | 
C=CC[C@H](NC(=O)c1cc2ccccc2nc1CC)C(=O)N1CCC[C@H]1C(=O)N[C@@H](Cc1ccccc1)C(=O)NCCCN |  |  | 470 nM | Kd [1]: Not Active
CCc1nc2ccccc2cc1C(=O)N[C@@H](CCCC[C@H](NC(=O)c1cc2ccccc2nc1CC)C(=O)N1CCC[C@H]1C(=O)N[C@@H](Cc1ccccc1)C(=O)NCCCN)C(=O)N1CCC[C@H]1C(=O)N[C@@H](Cc1ccccc1)C(=O)NCCCN | 1410 nM | 12300 nM | 1270 nM | 
NC[C@@H]1O[C@H](O[C@H]2[C@@H](O)[C@H](O[C@@H]3[C@@H](O)[C@H](N)C[C@H](N)[C@H]3O[C@H]3O[C@H](CN)[C@@H](O)[C@H](O)[C@H]3N)O[C@@H]2CO)[C@H](N)[C@@H](O)[C@@H]1O [FRAMYCETIN] |  | 2600 nM |  | 
NCCCNC(=O)[C@H](Cc1ccccc1)NC(=O)[C@@H]1CCCN1C(=O)[C@H](CSSC[C@H](NC(=O)c1ccc2c(c1)C(=O)c1ccccc1C2=O)C(=O)N1CCC[C@H]1C(=O)N[C@@H](Cc1ccccc1)C(=O)NCCCN)NC(=O)c1ccc2c(c1)C(=O)c1ccccc1C2=O |  |  | 230 nM | 
NCCCNC(=O)[C@H](Cc1ccccc1)NC(=O)[C@@H]1CCCN1C(=O)[C@H](CSSC[C@H](NC(=O)c1cnc2ccccc2c1)C(=O)N1CCC[C@H]1C(=O)N[C@@H](Cc1ccccc1)C(=O)NCCCN)NC(=O)c1cnc2ccccc2c1 |  |  | 650 nM | 
CCc1nc2ccccc2cc1C(=O)N[C@@H](CSSC[C@H](NC(=O)c1cc2ccccc2nc1CC)C(=O)N1CCC[C@H]1C(=O)N[C@@H](Cc1ccccc1)C(=O)NCCCN)C(=O)N1CCC[C@H]1C(=O)N[C@@H](Cc1ccccc1)C(=O)NCCCN | 200 nM | 7880 nM | 350 nM | 
NCCCNC(=O)[C@H](Cc1ccccc1)NC(=O)[C@@H]1CCCN1C(=O)[C@@H](N)CSSC[C@H](N)C(=O)N1CCC[C@H]1C(=O)N[C@@H](Cc1ccccc1)C(=O)NCCCN |  |  |  | Kd [3]: Not Active
Cc1nc2ccccc2cc1C(=O)N[C@@H](CSSC[C@H](NC(=O)c1cc2ccccc2nc1C)C(=O)N1CCC[C@H]1C(=O)N[C@@H](Cc1ccccc1)C(=O)NCCCN)C(=O)N1CCC[C@H]1C(=O)N[C@@H](Cc1ccccc1)C(=O)NCCCN |  |  | 430 nM | 
